Paper PMC8552233 (ACS Omega, 2021)

Molecular target: T1, P. falciparum IspC (Plasmodium falciparum, UniProt O96693)
T1 sequence (O96693 73-488): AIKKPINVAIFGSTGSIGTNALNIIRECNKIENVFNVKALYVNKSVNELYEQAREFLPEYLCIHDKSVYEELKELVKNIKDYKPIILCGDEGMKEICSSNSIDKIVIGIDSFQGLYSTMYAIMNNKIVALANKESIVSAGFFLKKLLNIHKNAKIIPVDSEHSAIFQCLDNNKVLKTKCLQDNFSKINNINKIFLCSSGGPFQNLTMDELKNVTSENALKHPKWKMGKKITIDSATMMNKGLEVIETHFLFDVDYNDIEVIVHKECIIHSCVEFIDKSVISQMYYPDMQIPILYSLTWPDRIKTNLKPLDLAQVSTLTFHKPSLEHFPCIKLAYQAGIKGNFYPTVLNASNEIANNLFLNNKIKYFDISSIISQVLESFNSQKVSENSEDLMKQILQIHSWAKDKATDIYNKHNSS
Experiment: P. falciparum IspC inhibition assay
Format: biochemical
Settings: not given
Procedure, shortened: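 His6-tagged recombinant enzyme (E. coli Rosetta2(DE3), TALON-purified), 0.86 μM in 100 mM Tris pH 7.8, 25 mM MgCl2. Preincubated 10 min at 37 °C with inhibitor, then 150 μM NADPH added for 5 min. Reaction started with 144 μM DXP and A340 followed at 37 °C. IC50 from nonlinear sigmoidal fit of fractional activity versus inhibitor concentration; duplicate.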

Row | SMILES | IC50
1 | O=C(CCCc1ccccc1)N(O)CCCP(=O)([O-])O.[Na+] [4a] | 1340 nM
2 | O=C(CCc1ccccc1)N(O)C/C=C/P(=O)([O-])O.[Na+] [1b, Sodium Hydrogen [(1E)-3-(N-hydroxy-3-phenylpropanamido)prop-1-en-1-yl]phosphonate] | 1310 nM
3 | O=C(CCCc1ccccc1)N(O)C/C=C/P(=O)([O-])O.[Na+] [2b, Sodium Hydrogen [(1E)-3-(N-hydroxy-4-phenylbutanamido)prop-1-en-1-yl]phosphonate] | 900 nM
4 | CC(=O)N(C/C=C/P(=O)([O-])O)OCc1ccc(-c2ccccc2)cc1.[Na+] [1d] | 5670 nM
5 | CC(=O)N(CCCP(=O)([O-])O)OCc1ccc(-c2ccccc2)cc1.[Na+] [3c] | 804 nM
6 | CCCCC(=O)N(O)CCCP(=O)([O-])O.[Na+] [3a, Sodium Hydrogen-3-(N-hydroxypentanamido)propylphosphonate] | 2450 nM

Molecular target: T1, P. falciparum IspC
Experiment: Mechanism of inhibition
Format: biochemical
Settings: not given
Procedure, shortened: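 N-terminal His6-tagged recombinant enzyme, expressed in E. coli Rosetta2(DE3) and purified by TALON affinity chromatography. […] NADPH oxidation read at 340 nm. Mode taken from Lineweaver–Burk linear fits, Ki from secondary plots; at least triplicate.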

Row | SMILES | Ki
7 | CC(=O)N(O)CCCP(=O)(O)O [2a, FR900098] | 9 nM

Same assay, conditions: 1d versus 3c

Row | SMILES | Ki relative to DXP, fold higher than that of 3c
8 | CC(=O)N(C/C=C/P(=O)([O-])O)OCc1ccc(-c2ccccc2)cc1.[Na+] [1d] | 3 fold

Same assay, conditions: Lineweaver-Burk plots; DXP varied 50-400 μM, NADPH 150 μM

Row | SMILES | mode of inhibition with respect to DXP
9 | O=C(CCCc1ccccc1)N(O)CCCP(=O)([O-])O.[Na+] [4a] | competitive
10 | CC(=O)N(O)CCCP(=O)(O)O [2a, FR900098] | competitive
11 | O=C(CCc1ccccc1)N(O)C/C=C/P(=O)([O-])O.[Na+] [1b, Sodium Hydrogen [(1E)-3-(N-hydroxy-3-phenylpropanamido)prop-1-en-1-yl]phosphonate] | competitive
12 | O=C(CCCc1ccccc1)N(O)C/C=C/P(=O)([O-])O.[Na+] [2b, Sodium Hydrogen [(1E)-3-(N-hydroxy-4-phenylbutanamido)prop-1-en-1-yl]phosphonate] | competitive
13 | CC(=O)N(C/C=C/P(=O)([O-])O)OCc1ccc(-c2ccccc2)cc1.[Na+] [1d] | competitive
14 | CC(=O)N(CCCP(=O)([O-])O)OCc1ccc(-c2ccccc2)cc1.[Na+] [3c] | competitive
15 | CCCCC(=O)N(O)CCCP(=O)([O-])O.[Na+] [3a, Sodium Hydrogen-3-(N-hydroxypentanamido)propylphosphonate] | competitive

Same assay, conditions: Lineweaver-Burk plots; NADPH varied 6-30 μM, DXP 144 μM

Row | SMILES | mode of inhibition with respect to NADPH
16 | O=C(CCCc1ccccc1)N(O)CCCP(=O)([O-])O.[Na+] [4a] | uncompetitive
17 | CC(=O)N(O)CCCP(=O)(O)O [2a, FR900098] | uncompetitive
18 | O=C(CCc1ccccc1)N(O)C/C=C/P(=O)([O-])O.[Na+] [1b, Sodium Hydrogen [(1E)-3-(N-hydroxy-3-phenylpropanamido)prop-1-en-1-yl]phosphonate] | uncompetitive
19 | O=C(CCCc1ccccc1)N(O)C/C=C/P(=O)([O-])O.[Na+] [2b, Sodium Hydrogen [(1E)-3-(N-hydroxy-4-phenylbutanamido)prop-1-en-1-yl]phosphonate] | uncompetitive
20 | CC(=O)N(C/C=C/P(=O)([O-])O)OCc1ccc(-c2ccccc2)cc1.[Na+] [1d] | competitive
21 | CC(=O)N(CCCP(=O)([O-])O)OCc1ccc(-c2ccccc2)cc1.[Na+] [3c] | competitive
22 | CCCCC(=O)N(O)CCCP(=O)([O-])O.[Na+] [3a, Sodium Hydrogen-3-(N-hydroxypentanamido)propylphosphonate] | uncompetitive

Molecular target: T1, P. falciparum IspC
Experiment: not given
Settings: cited from earlier work

Row | SMILES | mode of inhibition with respect to DXP | mode of inhibition with respect to NADPH
23 | O=CN(O)CCCP(=O)(O)O [1a, fosmidomycin] | competitive | uncompetitive
24 | CC(=O)N(O)CCCP(=O)(O)O [2a, FR900098] | competitive | uncompetitive

System: Mycobacterium tuberculosis
Experiment: not given
Settings: antibacterial activity; cited from earlier work

Row | SMILES | MIC
25 | CC(=O)N(O)CCCP(=O)(O)O [2a, FR900098] | > 500 µg/mL

System: not given
Experiment: not given
Settings: cited from earlier work

Row | SMILES | serum half-life
26 | O=CN(O)CCCP(=O)(O)O [1a, fosmidomycin] | short
27 | CC(=O)N(O)CCCP(=O)(O)O [2a, FR900098] | short
